Results published in ChEMBL document CHEMBL3352678, “Synthesis and acetylcholinesterase inhibitory activity of Mannich base derivatives flavokawain B” (Bioorg Med Chem Lett, 2014).

What was measured:
[1] = compound: COc1cc(OC)c(C(=O)/C=C/c2ccccc2)c(O)c1CN1CCCCC1; assay: Inhibition of Sprague-Dawley rat brain AChE using acetylthiocholin iodide as substrate at 4.4 uM by Michaelis-Menten equation
In short: (§1)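 Kinetic analysis: Km and vmax were determined at several inhibitor concentrations. Ki for the free enzyme came from a linear replot of slope against inhibitor concentration. Ki′ for the enzyme–substrate complex came from a linear replot of intercept against inhibitor concentration.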

[2] = compound: COc1cc(OC)c(C(=O)/C=C/c2ccccc2)c(O)c1CN1CCCCC1; assay: Inhibition of Sprague-Dawley rat brain AChE using acetylthiocholin iodide as substrate at 2.2 uM by Michaelis-Menten equation; in short: as §1

B1: Acetylcholinesterase (Rattus norvegicus), P37136 (protein)
chain: MRPPWYPLHTPSLASPLLFLLLSLLGGGARAEGREDPQLLVRVRGGQLRGIRLKAPGGPVSAFLGIPFAEPPVGSRRFMPPEPKRPWSGILDATTFQNVCYQYVDTLYPGFEGTEMWNPNRELSEDCLYLNVWTPYPRPTSPTPVLIWIYGGGFYSGASSLDVYDGRFLAQVEGTVLVSMNYRVGTFGFLALPGSREAPGNVGLLDQRLALQWVQENIAAFGGDPMSVTLFGESAGAASVGMHILSLPSRSLFHRAVLQSGTPNGPWATVSAGEARRRATLLARLVGCPPGGAGGNDTELISCLRTRPAQDLVDHEWHVLPQESIFRFSFVPVVDGDFLSDTPDALINTGDFQDLQVLVGVVKDEGSYFLVYGVPGFSKDNESLISRAQFLAGVRIGVPQASDLAAEAVVLHYTDWLHPEDPAHLRDAMSAVVGDHNVVCPVAQLAGRLAAQGARVYAYIFEHRASTLTWPLWMGVPHGYEIEFIFGLPLDPSLNYTVEERIFAQRLMQYWTNFARTGDPNDPRDSKSPRWPPYTTAAQQYVSLNLKPLEVRRGLRAQTCAFWNRFLPKLLSATDTLDEAERQWKAEFHRWSSYMVHWKNQFDHYSKQERCSDL
Km [1]: 4.63 mM
Vmax [1]: 0.0212 deltaA/min
Km [2]: 4.18 mM
Vmax [2]: 0.0288 deltaA/min
